Experiments:
[1] = target: T1, Gastrin/cholecystokinin type B receptor (Rattus norvegicus, UniProt P30553); experiment: Inhibition of 71 pM [125I]BH-(Thr,Nle)CCK-9 binding to rat cholecystokinin 2 receptor
T1 sequence (P30553 whole entry): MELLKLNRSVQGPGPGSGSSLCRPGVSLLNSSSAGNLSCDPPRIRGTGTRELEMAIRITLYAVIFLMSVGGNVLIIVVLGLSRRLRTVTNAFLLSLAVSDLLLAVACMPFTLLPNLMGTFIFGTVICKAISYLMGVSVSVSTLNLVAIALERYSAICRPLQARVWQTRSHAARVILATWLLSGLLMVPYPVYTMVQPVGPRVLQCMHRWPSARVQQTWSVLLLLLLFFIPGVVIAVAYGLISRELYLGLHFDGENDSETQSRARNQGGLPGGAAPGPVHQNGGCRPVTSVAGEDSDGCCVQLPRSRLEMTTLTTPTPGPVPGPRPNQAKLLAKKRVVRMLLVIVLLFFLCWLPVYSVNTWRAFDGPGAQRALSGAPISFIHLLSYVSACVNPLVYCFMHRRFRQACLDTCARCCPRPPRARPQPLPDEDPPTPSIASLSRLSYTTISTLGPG

[2] = target: T2, Gastrin/cholecystokinin type B receptor (Homo sapiens, UniProt P32239); experiment: Inhibition of CCK binding to Cos-7 cells expressing human cholecystokinin 2 receptor; type: cell-based
T2 sequence (P32239 whole entry): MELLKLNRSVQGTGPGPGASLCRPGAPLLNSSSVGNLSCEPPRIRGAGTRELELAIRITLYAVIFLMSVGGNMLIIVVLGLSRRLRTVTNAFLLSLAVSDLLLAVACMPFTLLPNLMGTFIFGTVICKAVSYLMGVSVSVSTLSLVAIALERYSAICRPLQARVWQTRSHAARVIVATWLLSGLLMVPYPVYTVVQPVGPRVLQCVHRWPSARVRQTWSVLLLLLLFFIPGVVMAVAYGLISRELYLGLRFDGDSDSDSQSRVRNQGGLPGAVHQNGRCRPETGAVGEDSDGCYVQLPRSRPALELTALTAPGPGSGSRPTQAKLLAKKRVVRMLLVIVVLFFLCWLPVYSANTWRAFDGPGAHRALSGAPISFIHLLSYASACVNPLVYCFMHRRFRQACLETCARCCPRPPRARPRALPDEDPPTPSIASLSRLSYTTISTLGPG
Summary of the method: (§1)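 COS-7 cells were grown in DMEM with 5% FCS and transiently transfected by DEAE-dextran with 2 µg/plate of human CCK1R or CCK2R cDNA (from pancreas or gallbladder). About 24 h after replating, cells were incubated 60 min at 37 °C in DMEM with 0.1% BSA and 71 pM [125I]BH-(Thr,Nle)CCK-9 plus competitor. Nonspecific binding used 1 µM. IC50 given as mean ± SEM, 3–6 experiments.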

[3] = target: T3, Cholecystokinin receptor type A (Homo sapiens, UniProt P32238); experiment: Inhibition of CCK-Induced inositol phosphate production in Cos-7 cells expressing human CCK1R; type: functional, cell-based
T3 sequence (P32238 whole entry): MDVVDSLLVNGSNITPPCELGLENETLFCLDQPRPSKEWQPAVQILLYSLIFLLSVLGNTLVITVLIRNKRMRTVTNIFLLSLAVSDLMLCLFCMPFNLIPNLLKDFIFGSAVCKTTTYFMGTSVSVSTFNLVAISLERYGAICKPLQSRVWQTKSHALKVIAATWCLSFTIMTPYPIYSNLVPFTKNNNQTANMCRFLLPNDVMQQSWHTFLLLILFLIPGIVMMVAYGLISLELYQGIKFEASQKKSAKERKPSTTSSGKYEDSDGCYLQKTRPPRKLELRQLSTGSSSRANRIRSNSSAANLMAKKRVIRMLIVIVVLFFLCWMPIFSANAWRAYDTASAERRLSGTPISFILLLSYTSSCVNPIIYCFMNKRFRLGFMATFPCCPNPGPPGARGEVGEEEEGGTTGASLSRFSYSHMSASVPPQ

[4] = target: T3, Cholecystokinin receptor type A; experiment: Inhibition of CCK binding to Cos-7 cells expressing human cholecystokinin 1 receptor; type: cell-based; summary of the method: as §1
[5] = test system: Cholecystokinin receptor type A (Homo sapiens), P32238 [UNDEFINED MUTATION]
[6] = target: Cholecystokinin receptor type A (Homo sapiens, UniProt P32238, I329F); experiment: Inhibition of CCK-Induced inositol phosphate in Cos-7 cells expressing mutant CCK1R (I329F); type: functional, cell-based
Summary of the method: (§2)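 Mutant human CCK1R cDNAs were made by site-directed mutagenesis in pRFENeo and sequence-verified. COS-7 cells were transfected by DEAE-dextran. Cells were [3H]inositol-labelled overnight, then LiCl-preincubated and incubated 60 min at 37 °C in pH 7.45 PI buffer with CCK and varying antagonist. Dowex-separated inositol phosphates were counted. IC50 given as mean ± SEM; Fmut = IC50(mutant)/IC50(wild type).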

[7] = test system: Cholecystokinin receptor type A (Homo sapiens), P32238 [UNDEFINED MUTATION]; remark: listed apart in the source
[8] = test system: Cholecystokinin receptor type A (Homo sapiens), P32238 [UNDEFINED MUTATION]; remark: listed apart in the source
[9] = test system: Cholecystokinin receptor type A (Homo sapiens), P32238 [UNDEFINED MUTATION]; remark: listed apart in the source
[10] = test system: Cholecystokinin receptor type A (Homo sapiens), P32238 [UNDEFINED MUTATION]; remark: listed apart in the source
[11] = target: Cholecystokinin receptor type A (Homo sapiens, UniProt P32238, I329A); experiment: Inhibition of CCK-induced inositol phosphate in Cos-7 cells expressing mutant CCK1R (I329A); type: functional, cell-based; summary of the method: as §2
[12] = test system: Cholecystokinin receptor type A (Homo sapiens), P32238 [UNDEFINED MUTATION]; remark: listed apart in the source
[13] = test system: Cholecystokinin receptor type A (Homo sapiens), P32238 [UNDEFINED MUTATION]; remark: listed apart in the source
[14] = test system: Cholecystokinin receptor type A (Homo sapiens), P32238 [UNDEFINED MUTATION]; remark: listed apart in the source
[15] = test system: Cholecystokinin receptor type A (Homo sapiens), P32238 [UNDEFINED MUTATION]; remark: listed apart in the source
[16] = target: Cholecystokinin receptor type A (Homo sapiens, UniProt P32238, R197M); experiment: Inhibition of CCK-Induced inositol phosphate in Cos-7 cells expressing mutant CCK1R (R197M); type: functional, cell-based; summary of the method: as §2
[17] = target: Cholecystokinin receptor type A (Homo sapiens, UniProt P32238, I352A); experiment: Inhibition of CCK-Induced inositol phosphate in Cos-7 cells expressing mutant CCK1R (I352A); type: functional, cell-based; summary of the method: as §2
[18] = target: Cholecystokinin receptor type A (Homo sapiens, UniProt P32238, M195L); experiment: Inhibition of CCK-Induced inositol phosphate in Cos-7 cells expressing mutant CCK1R (M195L); type: functional, cell-based; summary of the method: as §2
[19] = target: Cholecystokinin receptor type A (Homo sapiens, UniProt P32238, S342A); experiment: Inhibition of CCK-Induced inositol phosphate in Cos-7 cells expressing mutant CCK1R (S342A); type: functional, cell-based; summary of the method: as §2
[20] = test system: Cholecystokinin receptor type A (Homo sapiens), P32238 [UNDEFINED MUTATION]; remark: listed apart in the source
[21] = target: T4, Cholecystokinin receptor type A (Rattus norvegicus, UniProt P30551); experiment: Inhibition of 71 pM [125I]BH-(Thr,Nle)CCK-9 binding to rat cholecystokinin 1 receptor
T4 sequence (P30551 whole entry): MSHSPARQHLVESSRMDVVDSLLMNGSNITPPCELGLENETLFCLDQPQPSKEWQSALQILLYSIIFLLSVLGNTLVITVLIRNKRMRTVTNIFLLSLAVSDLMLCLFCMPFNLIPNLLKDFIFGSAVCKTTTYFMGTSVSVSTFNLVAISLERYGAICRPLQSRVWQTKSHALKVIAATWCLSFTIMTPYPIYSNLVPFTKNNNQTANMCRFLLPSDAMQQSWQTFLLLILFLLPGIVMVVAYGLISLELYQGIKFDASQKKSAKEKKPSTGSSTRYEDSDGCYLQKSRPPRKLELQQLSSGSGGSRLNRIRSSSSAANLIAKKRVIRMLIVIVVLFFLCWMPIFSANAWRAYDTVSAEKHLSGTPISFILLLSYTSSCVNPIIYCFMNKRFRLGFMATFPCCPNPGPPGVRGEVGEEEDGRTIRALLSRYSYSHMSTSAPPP

[22] = target: Cholecystokinin receptor type A (Homo sapiens, UniProt P32238, S348A); experiment: Inhibition of CCK-Induced inositol phosphate in Cos-7 cells expressing mutant CCK1R (S348A); type: functional, cell-based; summary of the method: as §2
[23] = target: Cholecystokinin receptor type A (Homo sapiens, UniProt P32238, R336M); experiment: Inhibition of CCK-Induced inositol phosphate in Cos-7 cells expressing mutant CCK1R (R336M); type: functional, cell-based; summary of the method: as §2
[24] = target: Cholecystokinin receptor type A (Homo sapiens, UniProt P32238, F107A); experiment: Inhibition of CCK-induced inositol phosphate in Cos-7 cells expressing mutant CCK1R (F107A); type: functional, cell-based; summary of the method: as §2
[25] = target: Cholecystokinin receptor type A (Homo sapiens, UniProt P32238, T117A); experiment: Inhibition of CCK-Induced inositol phosphate in Cos-7 cells expressing mutant CCK1R (T117A); type: functional, cell-based; summary of the method: as §2
Chain of Cholecystokinin receptor type A (Homo sapiens, UniProt P32238, T117A) (P32238 whole entry T117A): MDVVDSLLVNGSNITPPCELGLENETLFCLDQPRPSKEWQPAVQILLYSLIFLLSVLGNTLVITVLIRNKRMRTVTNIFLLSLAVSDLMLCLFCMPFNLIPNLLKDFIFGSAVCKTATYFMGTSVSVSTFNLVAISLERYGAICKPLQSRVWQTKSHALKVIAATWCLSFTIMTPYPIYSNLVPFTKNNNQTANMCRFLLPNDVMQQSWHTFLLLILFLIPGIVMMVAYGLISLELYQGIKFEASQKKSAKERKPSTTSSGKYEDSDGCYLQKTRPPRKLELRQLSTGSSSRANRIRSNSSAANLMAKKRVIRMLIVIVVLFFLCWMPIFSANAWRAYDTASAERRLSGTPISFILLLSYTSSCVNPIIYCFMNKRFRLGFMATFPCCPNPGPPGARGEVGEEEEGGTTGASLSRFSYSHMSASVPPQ

Chain of Cholecystokinin receptor type A (Homo sapiens, UniProt P32238, F107A) (P32238 whole entry F107A): as the sequence (P32238 whole entry T117A) above, with F107A, A117T counted along it
Chain of Cholecystokinin receptor type A (Homo sapiens, UniProt P32238, I329F) (P32238 whole entry I329F): as the sequence (P32238 whole entry T117A) above, with A117T, I329F counted along it
Chain of Cholecystokinin receptor type A (Homo sapiens, UniProt P32238, M195L) (P32238 whole entry M195L): as the sequence (P32238 whole entry T117A) above, with A117T, M195L counted along it
Chain of Cholecystokinin receptor type A (Homo sapiens, UniProt P32238, R197M) (P32238 whole entry R197M): as the sequence (P32238 whole entry T117A) above, with A117T, R197M counted along it
Chain of Cholecystokinin receptor type A (Homo sapiens, UniProt P32238, R336M) (P32238 whole entry R336M): as the sequence (P32238 whole entry T117A) above, with A117T, R336M counted along it
Chain of Cholecystokinin receptor type A (Homo sapiens, UniProt P32238, S342A) (P32238 whole entry S342A): as the sequence (P32238 whole entry T117A) above, with A117T, S342A counted along it
Chain of Cholecystokinin receptor type A (Homo sapiens, UniProt P32238, I352A) (P32238 whole entry I352A): as the sequence (P32238 whole entry T117A) above, with A117T, I352A counted along it
Chain of Cholecystokinin receptor type A (Homo sapiens, UniProt P32238, S348A) (P32238 whole entry S348A): as the sequence (P32238 whole entry T117A) above, with A117T, S348A counted along it
Chain of Cholecystokinin receptor type A (Homo sapiens, UniProt P32238, I329A) (P32238 whole entry I329A): as the sequence (P32238 whole entry T117A) above, with A117T, I329A counted along it

For `CC(C)(C)OC(=O)N[C@@H](Cc1c[nH]c2ccccc12)C(=O)N[C@@H]1CCCN2C(=O)N(Cc3ccccc3)C(=O)C[C@@H]12` [IQM-95333], the IC50 [1] was greater than 10000 nM.

In the case of `CC(C)(C)OC(=O)N[C@@H](Cc1c[nH]c2ccccc12)C(=O)N[C@H]1CCCN2C(=O)N(Cc3ccccc3)C(=O)C[C@@H]12`, the IC50 [2] is reported as 6020 nM, the IC50 [3] is reported as 20900 nM and the IC50 [4] is reported as 6850 nM.

Compound `CC(C)(C)OC(=O)N[C@@H](Cc1c[nH]c2ccccc12)C(=O)N[C@@H]1CCCN2C(=O)N(c3cccc4ccccc34)C(=O)C[C@@H]12` has a Fmut [5] of 0.9, an IC50 [6] of 801 nM and a Fmut [7] of 3. It also gave a Fmut [8] of 0.5, a Fmut [9] of 0.7 and a Fmut [10] of 2. For the same compound, the IC50 [2] was greater than 10000 nM, the IC50 [11] was 9.3 nM and the Fmut [12] was 90.8. For the same compound, the Fmut [13] was 1, the Fmut [14] was 0.2 and the Fmut [15] was 21.2. It also gave an IC50 [3] of 8.8 nM, an IC50 [16] of 8.9 nM and an IC50 [17] of 227 nM. For the same compound, the IC50 [18] was 5.2 nM, the IC50 [19] was 7.9 nM and the Fmut [20] was 40.1. It also gave an IC50 [21] of 0.59 nM, an IC50 [22] of 3.6 nM and an IC50 [23] of 582 nM. The IC50 [4] was 2.1 nM, the IC50 [24] was 26.8 nM and the IC50 [25] was 24.9 nM.

In the case of `CC(C)(C)OC(=O)N[C@@H](Cc1c[nH]c2ccccc12)C(=O)N[C@@H]1CCCN2C(S)N(Cc3ccccc3)C(=O)C[C@@H]12` (some centres undefined), the Fmut [5] is reported as 0.4, the IC50 [6] is reported as 183 nM and the Fmut [7] is reported as 4.6. For the same compound, the Fmut [8] was 0.2, the Fmut [9] was 0.8 and the Fmut [10] was 1.6. The IC50 [2] was greater than 10000 nM, the IC50 [11] was 129 nM and the Fmut [12] was 24.9. The Fmut [13] was 6.6, the Fmut [14] was 0.3 and the Fmut [15] was 61.6. The IC50 [3] was 7.3 nM, the IC50 [16] was 11.8 nM and the IC50 [17] was 831 nM. The IC50 [18] was 5.8 nM, the IC50 [19] was 27.5 nM and the Fmut [20] was 138. It also gave an IC50 [22] of 5.7 nM, an IC50 [23] of 2060 nM and an IC50 [4] of 3.8 nM. The IC50 [24] was 31.5 nM and the IC50 [25] was 28.4 nM.

`CC(C)(C)OC(=O)N[C@@H](Cc1c[nH]c2ccccc12)C(=O)N[C@@H]1CCCN2C(=O)N(c3ccccc3)C(=O)C[C@@H]12` was tested, and the Fmut [5] was 0.7, the IC50 [6] was 514 nM and the Fmut [7] was 0.7. The Fmut [8] was 1.2, the Fmut [9] was 0.8 and the Fmut [10] was 1.9. The IC50 [2] was greater than 10000 nM, the IC50 [11] was 1110 nM and the Fmut [12] was 14.3. It also gave a Fmut [13] of 30.8, a Fmut [14] of 0.4 and a Fmut [15] of 65.5. For the same compound, the IC50 [3] was 35.8 nM, the IC50 [16] was 23 nM and the IC50 [17] was 2290 nM. For the same compound, the IC50 [18] was 35.2 nM, the IC50 [19] was 33.2 nM and the Fmut [20] was 125. For the same compound, the IC50 [22] was 36.6 nM, the IC50 [23] was 4860 nM and the IC50 [4] was 5.2 nM. The IC50 [24] was 23.3 nM and the IC50 [25] was 71.6 nM.

Reference: ChEMBL document CHEMBL1144401, “Combination of molecular modeling, site-directed mutagenesis, and SAR studies to delineate the binding site of pyridopyrimidine antagonists on the human CCK1 receptor” (J Med Chem, 2005)
